Measured values as given in ChEMBL document CHEMBL1142960, “Synthesis and structure-activity relationships for 2,4-dinitrobenzamide-5-mustards as prodrugs for the Escherichia coli nfsB nitroreductase in gene therapy” (J Med Chem, 2007).
In brackets after ≈: the same amount, converted by molar mass.

tested on: not listed separately; experiment: Partition coefficient at pH 7.4 by shake-flask method; type: physicochemical; settings: octanol/water
In short: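 Octanol-water partition coefficient by shake-flask at pH 7.4, reported with SEM.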

SMILES	logD
NC(=O)c1cc(N2CC2)c([N+](=O)[O-])cc1[N+](=O)[O-] [TRETAZICAR]	0.14

tested on: V79; experiment: Antiproliferative activity against chinese hamster wild-type V79 NTR-ve cells after 18 hrs; type: functional, cell-based; settings: Cricetulus griseus, V79, 18 h

SMILES	IC50
CS(=O)(=O)c1cc([N+](=O)[O-])c(C(N)=O)cc1N(CCCl)CCCl	767 µM
NC(=O)c1cc(N2CC2)c([N+](=O)[O-])cc1[N+](=O)[O-] [TRETAZICAR]	374 µM

tested on: V79; experiment: Antiproliferative activity against chinese hamster V79 NTRpuro cells after 18 hrs; type: functional, cell-based; settings: Cricetulus griseus, V79, 18 h

SMILES	IC50
CS(=O)(=O)c1cc([N+](=O)[O-])c(C(N)=O)cc1N(CCCl)CCCl	9.5 µM
NC(=O)c1cc(N2CC2)c([N+](=O)[O-])cc1[N+](=O)[O-] [TRETAZICAR]	0.26 µM

tested on: V79; experiment: Selectivity ratio of IC50 for V79 NTR-ve cells to IC50 for V79 NTRpuro cells; type: functional, Cricetulus griseus; settings: not given

SMILES	Ratio IC50
CS(=O)(=O)c1cc([N+](=O)[O-])c(C(N)=O)cc1N(CCCl)CCCl	73
NC(=O)c1cc(N2CC2)c([N+](=O)[O-])cc1[N+](=O)[O-] [TRETAZICAR]	2090

tested on: EMT6; experiment: Antiproliferative activity against mouse wild type EMT6 NTR-ve cells after 18 hrs; type: functional, cell-based; settings: EMT6, 18 h

SMILES	IC50
CS(=O)(=O)c1cc([N+](=O)[O-])c(C(N)=O)cc1N(CCCl)CCCl	388 µM
NC(=O)c1cc(N2CC2)c([N+](=O)[O-])cc1[N+](=O)[O-] [TRETAZICAR]	83 µM

tested on: EMT6; experiment: Antiproliferative activity against mouse EMT6 NTRpuro cells after 18 hrs; type: functional, cell-based; settings: EMT6, 18 h

SMILES	IC50
CS(=O)(=O)c1cc([N+](=O)[O-])c(C(N)=O)cc1N(CCCl)CCCl	3900 nM
NC(=O)c1cc(N2CC2)c([N+](=O)[O-])cc1[N+](=O)[O-] [TRETAZICAR]	98 nM

tested on: EMT6; experiment: Selectivity ratio of IC50 for EMT6 NTR-ve cells to IC50 forEMT6 NTRpuro cells; type: functional, Mus musculus; settings: not given

SMILES	Ratio IC50
CS(=O)(=O)c1cc([N+](=O)[O-])c(C(N)=O)cc1N(CCCl)CCCl	101
NC(=O)c1cc(N2CC2)c([N+](=O)[O-])cc1[N+](=O)[O-] [TRETAZICAR]	947

tested on: WiDr; experiment: Antiproliferative activity against human wild type WiDr NTR-ve cells after 18 hrs; type: functional, cell-based; settings: not given

SMILES	IC50
O=C(NCCO)c1cc(N(CCI)CCI)c([N+](=O)[O-])cc1[N+](=O)[O-]	28 µM
CS(=O)(=O)c1cc([N+](=O)[O-])c(C(N)=O)cc1N(CCCl)CCCl	350 µM
NC(=O)c1cc(N2CC2)c([N+](=O)[O-])cc1[N+](=O)[O-] [TRETAZICAR]	54.5 µM

tested on: WiDr; experiment: Antiproliferative activity against human WiDr NTRneo cells after 18 hrs; type: functional, cell-based; settings: not given

SMILES	IC50
O=C(NCCO)c1cc(N(CCI)CCI)c([N+](=O)[O-])cc1[N+](=O)[O-]	882 nM
CS(=O)(=O)c1cc([N+](=O)[O-])c(C(N)=O)cc1N(CCCl)CCCl	26000 nM
NC(=O)c1cc(N2CC2)c([N+](=O)[O-])cc1[N+](=O)[O-] [TRETAZICAR]	1140 nM

tested on: WiDr; experiment: Selectivity ratio of IC50 for WiDr NTR-ve cells to IC50 for WiDr NTRneo cells; type: functional, Homo sapiens; settings: not given

SMILES	Ratio IC50
O=C(NCCO)c1cc(N(CCI)CCI)c([N+](=O)[O-])cc1[N+](=O)[O-]	31.7
CS(=O)(=O)c1cc([N+](=O)[O-])c(C(N)=O)cc1N(CCCl)CCCl	15
NC(=O)c1cc(N2CC2)c([N+](=O)[O-])cc1[N+](=O)[O-] [TRETAZICAR]	51.1

tested on: not listed separately; experiment: Antiproliferative activity against human wild type Skov3 NTR-ve cells after 18 hrs; type: functional, cell-based; settings: not given

SMILES	IC50
CS(=O)(=O)c1cc([N+](=O)[O-])c(C(N)=O)cc1N(CCCl)CCCl	980 µM
NC(=O)c1cc(N2CC2)c([N+](=O)[O-])cc1[N+](=O)[O-] [TRETAZICAR]	174 µM

tested on: V79; experiment: Clonogenic survival of V79 NTRoua cells after 5 hrs by MCL assay; type: functional, Cricetulus griseus; settings: not given

SMILES	Activity
O=C(NCCO)c1cc(N(CCI)CCI)c([N+](=O)[O-])cc1[N+](=O)[O-]	122 µM
CS(=O)(=O)c1cc([N+](=O)[O-])c(C(N)=O)cc1N(CCCl)CCCl	>1000 µM
NC(=O)c1cc(N2CC2)c([N+](=O)[O-])cc1[N+](=O)[O-] [TRETAZICAR]	1400 µM

tested on: not listed separately; experiment: Antiproliferative activity against human Skov3 NTRneo cells after 18 hrs; type: functional, cell-based; settings: SK-OV-3, 18 h

SMILES	IC50
CS(=O)(=O)c1cc([N+](=O)[O-])c(C(N)=O)cc1N(CCCl)CCCl	15 µM
NC(=O)c1cc(N2CC2)c([N+](=O)[O-])cc1[N+](=O)[O-] [TRETAZICAR]	0.64 µM

tested on: not listed separately; experiment: Selectivity ratio of IC50 for Skov3 NTR-ve cells to IC50 for Skov3 NTRneo cells; type: functional, Homo sapiens; settings: not given

SMILES	Ratio IC50
CS(=O)(=O)c1cc([N+](=O)[O-])c(C(N)=O)cc1N(CCCl)CCCl	65
NC(=O)c1cc(N2CC2)c([N+](=O)[O-])cc1[N+](=O)[O-] [TRETAZICAR]	317

tested on: V79; experiment: Clonogenic survival of 3% V79 NTRpuro cells in co-cultures with 97% V79 NTRoua after 5 hrs by MCL assay; type: functional, Cricetulus griseus; settings: not given
In short: (§1)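 Multicellular layer cocultures of 3% V79-NTRpuro activators and 97% V79oua NTR-ve targets (ouabain-resistant), exposed to prodrug for 5 h. MCLs were then trypsin-dissociated and plated in ouabain or puromycin selective media for clonogenic survival. C10 (10% survival) interpolated for activators and targets; AC/TC ratio derived. Mean with SEM or range over independent experiments.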

SMILES	Activity
O=C(NCCO)c1cc(N(CCI)CCI)c([N+](=O)[O-])cc1[N+](=O)[O-]	5.5 µM
CS(=O)(=O)c1cc([N+](=O)[O-])c(C(N)=O)cc1N(CCCl)CCCl	160 µM
NC(=O)c1cc(N2CC2)c([N+](=O)[O-])cc1[N+](=O)[O-] [TRETAZICAR]	23 µM

tested on: V79; experiment: Clonogenic survival of 97% V79 NTRoua cells in co-cultures with 3% V79 NTRpuro cells after 5 hrs by MCL assay; type: functional, Cricetulus griseus; settings: not given; in short: as §1

SMILES	Activity
O=C(NCCO)c1cc(N(CCI)CCI)c([N+](=O)[O-])cc1[N+](=O)[O-]	10 µM
CS(=O)(=O)c1cc([N+](=O)[O-])c(C(N)=O)cc1N(CCCl)CCCl	>300 µM
NC(=O)c1cc(N2CC2)c([N+](=O)[O-])cc1[N+](=O)[O-] [TRETAZICAR]	173 µM

tested on: not listed separately; experiment: Toxicity in ip dosed CD1 nude mouse in DMA/PEG; type: organism-based; settings: in vivo
In short: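 Maximum tolerated dose (MTD) determined in CD-1 nude mice after a single i.p. injection of prodrug, given in the vehicle named in each line.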

SMILES	MTD
NC(=O)c1cc(N2CC2)c([N+](=O)[O-])cc1[N+](=O)[O-] [TRETAZICAR]	200 µmol/kg

tested on: EMT6; experiment: Antitumor activity against mixed mouse EMT6/EMT6 NTRpuro cells injected in CD1 nude mouse assessed as cell kill at 200 umol/kg, ip in DMA/PEG after 18 hrs; type: functional; settings: not given

SMILES	LCK
NC(=O)c1cc(N2CC2)c([N+](=O)[O-])cc1[N+](=O)[O-] [TRETAZICAR]	3.16

tested on: V79; experiment: Clonogenic survival ratio of 3% V79 NTRpuro cells to 97% V79 NTRoua cells in co-culture; type: functional, Cricetulus griseus; settings: not given; in short: as §1

SMILES	Ratio
NC(=O)c1cc(N2CC2)c([N+](=O)[O-])cc1[N+](=O)[O-] [TRETAZICAR]	0.14

tested on: WiDr; experiment: Antitumor activity against mixed human 10% WiDr NTRneo/ 90% WiDr tumor cells injected in CD1 nude mouse assessed as growth delay at 200 umol/kg, ip in DMA/PEG; type: functional; settings: not given
In short: (§2)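 WiDr-NTRneo tumours (100% NTR+ve, or 1:9 NTR+ve:NTR-ve mixtures) in CD-1 nude mice, given a single i.p. dose at MTD. Read-out is median growth delay to 15 mm mean diameter, plus tumours not palpable 100 days after treatment. Aziridine given at 200 µmol/kg as positive control in every experiment.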

SMILES	Activity
NC(=O)c1cc(N2CC2)c([N+](=O)[O-])cc1[N+](=O)[O-] [TRETAZICAR]	14 days

tested on: WiDr; experiment: Antitumor activity against human 100% WiDr NTRneo tumor cells injected in CD1 nude mouse assessed as growth delay at 200 umol/kg, ip in DMA/PEG; type: functional; settings: not given; in short: as §2

SMILES	Activity
NC(=O)c1cc(N2CC2)c([N+](=O)[O-])cc1[N+](=O)[O-] [TRETAZICAR]	>88 days

tested on: not listed separately; experiment: Solubility in alpha MEM; type: physicochemical; settings: not given
In short: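 Solubility (mM) in α-MEM with 5% fetal calf serum at ambient temperature, measured by HPLC.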

SMILES	solubility
O=C(NCCO)c1cc(N(CCI)CCI)c([N+](=O)[O-])cc1[N+](=O)[O-]	400 µM (≈ 231 µg/mL)
CS(=O)(=O)c1cc([N+](=O)[O-])c(C(N)=O)cc1N(CCCl)CCCl	330 µM (≈ 127 µg/mL)

tested on: not listed separately; experiment: Stability in alpha MEM at 37 degC after 24 hrs; type: physicochemical; settings: read-out: Stability
In short: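 Percent parent compound remaining, by HPLC, after holding in α-MEM with 5% fetal calf serum at 37 °C for 24 h.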

SMILES	remaining at 24 h
O=C(NCCO)c1cc(N(CCI)CCI)c([N+](=O)[O-])cc1[N+](=O)[O-]	23%
